# Measurements published in ChEMBL document CHEMBL4732146, “Nitric oxide-donating and reactive oxygen species-responsive prochelators based on 8-hydroxyquinoline as anticancer agents” (Eur J Med Chem, 2021).
# The source made the active and inactive calls. The calls are words filed in the database; no cut-off is given here.
# What was measured:
# [1] = Metal chelating activity assessed as compound-Cu2+ complex formation measured after 40 mins by calcein dye based fluorescence assay; conditions: dose 10-50 µM
# Outline: (§1)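 Calcein (10 µM) in 50 mM HEPES was quenched by 10 µM CuCl₂ (or FeCl₃ for the Fe³⁺ arm). Chelator was added from DMSO stock to a final 10 or 50 µM and incubated 40 min at room temperature. Recovery rate was calculated from fluorescence (λex 485 / λem 520 nm); n = 3.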
# [2] = Metal chelating activity assessed as compound-Fe3+ complex formation measured after 40 mins by calcein dye based fluorescence assay; conditions: dose 10-50 µM; outline: as §1
# [3] = Drug metabolism in human PANC-1 cells assessed as nitric oxide release at 10 uM measured after 8 hrs by Griess assay; assay type: ADME, cell-based; conditions: panc-1, 8 h
# Outline: (§2)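 Cells exposed 8 h to 10 µM compound. Nitrite measured by Griess reagent kit at 540 nm against a NaNO₂ calibration curve. Mean ± SD, n = 3.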
# [4] = Drug metabolism in human SW1990 cells assessed as nitric oxide release at 10 uM measured after 8 hrs by Griess assay; assay type: ADME, cell-based; conditions: sw1990, 8 h; outline: as §2
# [5] = test system: A549; test: Cytotoxicity against human A549 cells assessed as reduction in cell viability at 10 to 20 uM measured after 48 hrs by MTT assay; assay type: functional, cell-based; conditions: dose 10-20 µM
# [6] = test system: HeLa; test: Cytotoxicity against human HeLa cells assessed as reduction in cell viability at 10 to 20 uM measured after 48 hrs by MTT assay; assay type: functional, cell-based; conditions: dose 10-20 µM
# [7] = test system: HepG2; test: Cytotoxicity against human HepG2 cells assessed as reduction in cell viability at 10 to 20 uM measured after 48 hrs by MTT assay; assay type: functional, cell-based; conditions: dose 10-20 µM
# Outline: (§3)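 MTT assay with 48 h compound exposure at 10 or 20 µM. Cells seeded 6 × 10⁴ per well and grown 24 h beforehand. MTT 4 h, DMSO solubilisation, A490 read. Percent cell death given as mean ± SD, n = 3.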
# [8] = test system: MCF7; test: Cytotoxicity against human MCF7 cells assessed as reduction in cell viability at 10 to 20 uM measured after 48 hrs by MTT assay; assay type: functional, cell-based; conditions: dose 10-20 µM; outline: as §3
# [9] = test system: PANC-1; test: Cytotoxicity against human PANC-1 cells assessed as reduction in cell viability at 10 uM measured after 48 hrs by MTT assay; assay type: functional, cell-based; outline: as §3
# [10] = test system: PANC-1; test: Cytotoxicity against human PANC-1 cells assessed as reduction in cell viability at 20 uM measured after 48 hrs by MTT assay relative to control; assay type: functional; outline: as §3
# [11] = test system: A549; test: Cytotoxicity against human A549 cells assessed as reduction in cell viability measured after 48 hrs by MTT assay; assay type: functional, cell-based; conditions: A549, 48 h
# [12] = test system: HeLa; test: Cytotoxicity against human HeLa cells assessed as reduction in cell viability measured after 48 hrs by MTT assay; assay type: functional, cell-based
# [13] = test system: HepG2; test: Cytotoxicity against human HepG2 cells assessed as reduction in cell viability measured after 48 hrs by MTT assay; assay type: functional, cell-based; conditions: HepG2, 48 h
# Outline: (§4)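 Cells seeded 6 × 10⁴ per well, cultured 24 h at 37 °C under 5% CO₂, then exposed to compound for 48 h, with or without 50 µM CuCl₂ or FeCl₃ co-incubation. MTT added for 4 h at 37 °C, formazan dissolved in DMSO, A490 read. IC50 reported as mean (SD), n = 3.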
# [14] = test system: MCF7; test: Cytotoxicity against human MCF7 cells assessed as reduction in cell viability measured after 48 hrs by MTT assay; assay type: functional, cell-based; conditions: MCF7, 48 h; outline: as §4
# [15] = test system: PANC-1; test: Cytotoxicity against human PANC-1 cells assessed as reduction in cell viability measured after 48 hrs by MTT assay; assay type: functional, cell-based; conditions: PANC-1, 48 h; outline: as §4
# [16] = test system: HCT-116; test: Cytotoxicity against human HCT-116 cells assessed as reduction in cell viability measured after 48 hrs by MTT assay; assay type: functional, cell-based; conditions: HCT-116, 48 h; outline: as §4
# [17] = test system: PC-3; test: Cytotoxicity against human PC-3 cells assessed as reduction in cell viability measured after 48 hrs by MTT assay; assay type: functional, cell-based; conditions: PC-3, 48 h; outline: as §4
# [18] = test system: SW1990; test: Cytotoxicity against human SW1990 cells assessed as reduction in cell viability measured after 48 hrs by MTT assay; assay type: functional, cell-based; conditions: SW1990, 48 h; outline: as §4
# [19] = test system: A549; test: Cytotoxicity against human A549 cells assessed as reduction in cell viability measured after 48 hrs in presence of CuCl2 by MTT assay; assay type: functional, cell-based; conditions: A549, 48 h
# [20] = test system: HeLa; test: Cytotoxicity against human HeLa cells assessed as reduction in cell viability measured after 48 hrs in presence of CuCl2 by MTT assay; assay type: functional, cell-based
# [21] = test system: HepG2; test: Cytotoxicity against human HepG2 cells assessed as reduction in cell viability measured after 48 hrs in presence of CuCl2 by MTT assay; assay type: functional, cell-based; conditions: HepG2, 48 h; outline: as §4
# [22] = test system: MCF7; test: Cytotoxicity against human MCF7 cells assessed as reduction in cell viability measured after 48 hrs in presence of CuCl2 by MTT assay; assay type: functional, cell-based; conditions: MCF7, 48 h; outline: as §4
# [23] = test system: PANC-1; test: Cytotoxicity against human PANC-1 cells assessed as reduction in cell viability measured after 48 hrs in presence of CuCl2 by MTT assay; assay type: functional, cell-based; conditions: PANC-1, 48 h; outline: as §4
# [24] = test system: HCT-116; test: Cytotoxicity against human HCT-116 cells assessed as reduction in cell viability measured after 48 hrs in presence of CuCl2 by MTT assay; assay type: functional, cell-based; conditions: HCT-116, 48 h; outline: as §4
# [25] = test system: PC-3; test: Cytotoxicity against human PC-3 cells assessed as reduction in cell viability measured after 48 hrs in presence of CuCl2 by MTT assay; assay type: functional, cell-based; conditions: PC-3, 48 h; outline: as §4
# [26] = test system: SW1990; test: Cytotoxicity against human SW1990 cells assessed as reduction in cell viability measured after 48 hrs in presence of CuCl2 by MTT assay; assay type: functional, cell-based; conditions: SW1990, 48 h; outline: as §4
# [27] = test system: A549; test: Cytotoxicity against human A549 cells assessed as reduction in cell viability measured after 48 hrs in presence of FeCl3 by MTT assay; assay type: functional, cell-based; conditions: A549, 48 h
# [28] = test system: HeLa; test: Cytotoxicity against human HeLa cells assessed as reduction in cell viability measured after 48 hrs in presence of FeCl3 by MTT assay; assay type: functional, cell-based
# [29] = test system: HepG2; test: Cytotoxicity against human HepG2 cells assessed as reduction in cell viability measured after 48 hrs in presence of FeCl3 by MTT assay; assay type: functional, cell-based; conditions: HepG2, 48 h; outline: as §4
# [30] = test system: MCF7; test: Cytotoxicity against human MCF7 cells assessed as reduction in cell viability measured after 48 hrs in presence of FeCl3 by MTT assay; assay type: functional, cell-based; conditions: MCF7, 48 h; outline: as §4
# [31] = test system: PANC-1; test: Cytotoxicity against human PANC-1 cells assessed as reduction in cell viability measured after 48 hrs in presence of FeCl3 by MTT assay; assay type: functional, cell-based; conditions: PANC-1, 48 h; outline: as §4
# [32] = test system: HCT-116; test: Cytotoxicity against human HCT-116 cells assessed as reduction in cell viability measured after 48 hrs in presence of FeCl3 by MTT assay; assay type: functional, cell-based; conditions: HCT-116, 48 h; outline: as §4
# [33] = test system: PC-3; test: Cytotoxicity against human PC-3 cells assessed as reduction in cell viability measured after 48 hrs in presence of FeCl3 by MTT assay; assay type: functional, cell-based; conditions: PC-3, 48 h; outline: as §4
# [34] = test system: SW1990; test: Cytotoxicity against human SW1990 cells assessed as reduction in cell viability measured after 48 hrs in presence of FeCl3 by MTT assay; assay type: functional, cell-based; conditions: SW1990, 48 h; outline: as §4
# [35] = Cytotoxicity against human H6C7 cells assessed as reduction in cell viability measured after 48 hrs by MTT assay; assay type: cell-based; conditions: H6C7, 48 h; outline: as §4
# [36] = Cytotoxicity against human RWPE2 cells assessed as reduction in cell viability measured after 48 hrs by MTT assay; assay type: cell-based; conditions: RWPE2, 48 h; outline: as §4
# [37] = Drug metabolism in human SW1990 cells assessed as nitric oxide release at 12 uM measured after 24 hrs by DAF-FM DA probe based flow cytometry; assay type: ADME, cell-based; conditions: sw1990, 24 h
# Outline: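 SW1990 cells at 80% confluence loaded with 5 µM DAF-FM DA for 20 min at 37 °C, rinsed, then incubated with compound. Optional 1 h pretreatment with 50 µM carboxyl-PTIO before 12 µM treatment. Fluorescence read by flow cytometry (ex 495 / em 515 nm). Mean ± SD, n = 3.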
# [38] = test system: SW1990; test: Cytotoxicity against human SW1990 cells assessed as reduction in cell viability at 10 to 20 uM measured after 48 hrs by MTT assay; assay type: functional, cell-based; conditions: dose 10-20 µM; outline: as §3
# [39] = test system: SW1990; test: Induction of apoptosis in human SW1990 cells at 12 uM measured after 24 hrs by Annexin V-FITC/propidium iodide staining based flow cytometry; assay type: functional, cell-based
# Outline: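 SW1990 cells seeded 5 × 10⁵ per well and grown 24 h, then treated 24 h at 8 or 12 µM. Optional 1 h pretreatment with 20 mM NAC or 50 µM carboxyl-PTIO before 12 µM treatment. Cells stained with annexin V-FITC 15 min and PI 5 min at room temperature in the dark, then analysed by flow cytometry. Mean ± SD, n = 3.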
structure (smiles),measurement,setting,value
O=C(NCCCOc1no[n+]([O-])c1S(=O)(=O)c1ccccc1)c1ccc2cccc(O)c2n1,Activity,[1],Dose-dependent effect
same,Activity,[2],Dose-dependent effect
same,Drug metabolism,[3],Metabolite_Detected
same,Drug metabolism,[4],Metabolite_Detected
same,Activity,[5],Active
same,Activity,[6],Active
same,Activity,[7],Active
same,Activity,[8],Active
same,Activity,[9],Active
same,Activity,[10],75.2%
same,IC50,[11],13.8 µM
same,IC50,[12],28.7 µM
same,IC50,[13],17.9 µM
same,IC50,[14],13.4 µM
same,IC50,[15],7.54 µM
same,IC50,[16],14.6 µM
same,IC50,[17],11.7 µM
same,IC50,[18],9.24 µM
same,IC50,[19],4.68 µM
same,IC50,[20],9.56 µM
same,IC50,[21],6.32 µM
same,IC50,[22],3.23 µM
same,IC50,[23],0.86 µM
same,IC50,[24],5.2 µM
same,IC50,[25],5.63 µM
same,IC50,[26],1.47 µM
same,IC50,[27],17.9 µM
same,IC50,[28],33.2 µM
same,IC50,[29],22.4 µM
same,IC50,[30],18.2 µM
same,IC50,[31],13.9 µM
same,IC50,[32],20.1 µM
same,IC50,[33],17.1 µM
same,IC50,[34],12.1 µM
same,IC50,[35],9.05 µM
same,IC50,[36],8.77 µM
O=C(NCCCOc1nonc1S(=O)(=O)c1ccccc1)c1ccc2cccc(OCc3ccc(B(O)O)cc3)c2n1,Drug metabolism,[37],Metabolite_Notdetected
same,Activity,[38],inactive
same,Activity,[39],Active
